This note sets out measurements from ChEMBL document CHEMBL3826907, “Design, synthesis and anti-P. falciparum activity of pyrazolopyridine-sulfonamide derivatives” (Bioorg Med Chem, 2016).

Data set [1] is described as follows: Cytotoxicity against african green monkey BGM cells after 24 hrs by MTT assay. Conditions: chlorocebus aethiops, read-out: MLD50. The data set is classed as cell-based. The essentials:
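MTT (3 mg/mL) was added, the supernatant was removed after 3 h, and the dye was dissolved in DMSO. Read at 570 nm. MLD50 (minimal lethal dose for 50% of cells) taken from non-linear regression dose–response curves.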

Data set [2] relates to Plasmodium falciparum. Nature of the data set: Antimalarial activity against chloroquine/sulfadoxine-resistant Plasmodium falciparum W2 infected in human A+ erythrocytes assessed as reduction in parasite growth after 72 hrs by HRP2 detection based ELISA. Conditions: W2, 72 h. The data set is classed as functional, organism-based. The essentials: (§1)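 P. falciparum W2 cultured in human A+ erythrocytes in RPMI 1640 with human serum, sorbitol-synchronized to rings. Parasitemia 0.05%, hematocrit 1.5%. […] Three freeze-thaw cycles, then HRPII sandwich ELISA read at 450 nm. IC50 from non-linear regression dose–response curves, three separate experiments (±SD).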

Data set [3] can be described thus: Selectivity index, ratio of MLD50 for african green monkey BGM cells to IC50 for chloroquine/sulfadoxine-resistant Plasmodium falciparum W2. The class given is toxicity, cell-based. Conditions: read-out: Selectivity Index. The essentials: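 Selectivity index calculated from the BGM MLD50 (24 h MTT, 570 nm, non-linear regression) and the W2 IC50 (72 h HRPII ELISA in A+ erythrocytes).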

In data set [4] the test system is Plasmodium falciparum. The data set can be described thus: Antimalarial activity against chloroquine-resistant Plasmodium falciparum W2. The data set is classed as functional, organism-based. The essentials:
as §1

Data set [5] concerns Plasmodium falciparum. Nature of the data set: Antimalarial activity against chloroquine-resistant and mefloquine-sensitive Plasmodium falciparum W2 infected in human A+ erythrocytes after 72 hrs by HRP2 detection based ELISA. The data set is classed as functional, organism-based. Conditions: W2, 72 h. The essentials: as §1

Regarding `N#Cc1cnc2c(cnn2-c2ccccc2)c1NCCCCNS(=O)(=O)c1ccc(Cl)cc1`, in data set [1], the CC50 at 24 h was 418 µM. Also, the IC50 in the data set on Plasmodium falciparum [2] was found to be 7.5 µM. In data set [3], the selectivity ratio came out at 55.7.

In the case of `O=Cc1cn(-c2ccnc3cc(Cl)ccc23)nn1`, it took 1.4 µM to reach half-maximal inhibition in the data set on Plasmodium falciparum [4] (IC50).

Regarding `N#Cc1cnc2c(cnn2-c2ccccc2)c1NCCCCNS(=O)(=O)c1ccc(F)cc1`, the CC50 at 24 h in data set [1] is 508 µM. The half-inhibitory concentration (IC50) in the data set with Plasmodium falciparum [2] worked out at 9.3 µM. Moreover, in data set [3], the selectivity ratio was determined as 54.6.

For `CCOC(=O)c1cnc2c(cnn2-c2ccccc2)c1NCCCCNS(=O)(=O)c1ccc(F)cc1`, the CC50 at 24 h in data set [1] worked out at 993 µM. Moreover, the half-maximal inhibitory concentration (IC50) with Plasmodium falciparum [2] turned out to be 4.12 µM. Further, the selectivity ratio in data set [3] stood at 241.

On to `N#Cc1cnc2c(cnn2-c2ccccc2)c1NCCCCNS(=O)(=O)c1ccccc1`, for which the CC50 at 24 h in data set [1] came to 248 µM. Moreover, the half-inhibitory concentration (IC50) in the data set with Plasmodium falciparum [2] was 4.2 µM. Also, the selectivity ratio in data set [3] worked out at 59.

With `CCOC(=O)c1cnc2c(cnn2-c2ccccc2)c1NCCCCNS(=O)(=O)c1ccc(Cl)cc1`, the CC50 at 24 h in data set [1] is more than 1000 µM. For the same compound, the concentration for half-maximal inhibition (IC50) in the data set on Plasmodium falciparum [2] is 3.6 µM. In addition, the selectivity ratio in data set [3] was more than 278.

Turning to `CCOC(=O)c1cnc2c(cnn2-c2ccccc2)c1NCCCCNS(=O)(=O)c1ccc(C)cc1`, the CC50 at 24 h in data set [1] came out at 596 µM. The IC50 in the data set with Plasmodium falciparum [2] stood at 3.46 µM. In data set [3], the selectivity ratio was 172.

With `COc1ncnc(NS(=O)(=O)c2ccc(N)cc2)c1OC` [SULFADOXINE], the CC50 at 24 h in data set [1] amounted to 310 µM. Besides, the IC50 in the data set with Plasmodium falciparum [2] was 15 µM. Moreover, the selectivity ratio in data set [3] was 20.7.

As for `CCOC(=O)c1cnc2c(cnn2-c2ccccc2)c1NCCCCNS(=O)(=O)c1ccccc1`, the CC50 at 24 h in data set [1] is 822 µM. In the data set on Plasmodium falciparum [2], the IC50 is 6.52 µM. The selectivity ratio in data set [3] came out at 126.

For `Cc1ccc(S(=O)(=O)NCCCCNc2c(C#N)cnc3c2cnn3-c2ccccc2)cc1`, the CC50 at 24 h in data set [1] came to 682 µM. In addition, the half-maximal inhibitory concentration (IC50) with Plasmodium falciparum [2] stood at 3.6 µM. The selectivity ratio in data set [3] came to 189.

As to `CCOC(=O)c1cnc2c(cnn2-c2ccccc2)c1NCCCCNS(=O)(=O)c1ccc(OC)cc1`, the CC50 at 24 h in data set [1] worked out at 995 µM. Further, the IC50 with Plasmodium falciparum [2] is 9.3 µM. In addition, the selectivity ratio in data set [3] was 107.

Consider `COc1ccc(S(=O)(=O)NCCCCNc2c(C#N)cnc3c2cnn3-c2ccccc2)cc1`, for which the CC50 at 24 h in data set [1] turned out to be 498 µM. Besides, in the data set with Plasmodium falciparum [2], the 50% inhibitory concentration (IC50) was 5 µM. The selectivity ratio in data set [3] came out at 99.6.

As for `N#Cc1cnc2c(cnn2-c2ccccc2)c1NCCCCN`, the CC50 at 24 h in data set [1] amounted to 503 µM. Also, the IC50 with Plasmodium falciparum [2] was 5 µM. The selectivity ratio in data set [3] worked out at 101.

`Cc1cc(Nc2ccc3ccccc3c2)n2nc(C(F)(F)F)nc2n1`: it took 0.023 µM to reach half-maximal inhibition with Plasmodium falciparum [5] (IC50).
